Source: ChEMBL document CHEMBL3792365, “Dioxol and dihydrodioxin analogs of 2- and 3-phenylacetonitriles as potent anti-cancer agents with nanomolar activity against a variety of human cancer cells” (2016)

How the values were obtained:
Format in all cases: functional
U-251 = experiment: Growth inhibition of human U251 cells at 10 uM after 48 hrs by sulforhodamine B assay; settings: U-251, 48 h, values are per cent of control
Malme-3M = experiment: Growth inhibition of human MALME-3M cells at 10 uM after 48 hrs by sulforhodamine B assay; settings: values are per cent of control
MDA-MB-435 [1] = experiment: Growth inhibition of human MDA-MB-435 cells at 10 uM after 48 hrs by sulforhodamine B assay; settings: MDA-MB-435, 48 h, values are per cent of control
[2] = Growth inhibition of human UACC257 cells at 10 uM after 48 hrs by sulforhodamine B assay; settings: UACC-257, 48 h, values are per cent of control
[3] = Growth inhibition of human OVCAR3 cells at 10 uM after 48 hrs by sulforhodamine B assay; settings: OVCAR-3, 48 h, values are per cent of control
[4] = Growth inhibition of human PC3 cells at 10 uM after 48 hrs by sulforhodamine B assay; settings: PC-3, 48 h, values are per cent of control
MCF7 [5] = experiment: Growth inhibition of human MCF7 cells at 10 uM after 48 hrs by sulforhodamine B assay; settings: MCF7, 48 h, values are per cent of control
[6] = Growth inhibition of human BT549 cells at 10 uM after 48 hrs by sulforhodamine B assay; settings: BT-549, 48 h, values are per cent of control
MDA-MB-468 = experiment: Growth inhibition of human MDA-MB-468 cells at 10 uM after 48 hrs by sulforhodamine B assay; settings: MDA-MB-468, 48 h, values are per cent of control
CCRF-CEM = experiment: Growth inhibition of human CCRF-CEM cells at 10 uM after 48 hrs by sulforhodamine B assay; settings: values are per cent of control
[7] = Growth inhibition of human HL-60(TB) cells at 10 uM after 48 hrs by sulforhodamine B assay; settings: HL-60, 48 h, values are per cent of control
[8] = Growth inhibition of human MOLT4 cells at 10 uM after 48 hrs by sulforhodamine B assay; settings: MOLT-4, 48 h, values are per cent of control
[9] = Growth inhibition of human RPMI8226 cells at 10 uM after 48 hrs by sulforhodamine B assay; settings: RPMI-8226, 48 h, values are per cent of control
SR [10] = experiment: Growth inhibition of human SR cells at 10 uM after 48 hrs by sulforhodamine B assay; settings: values are per cent of control
[11] = Growth inhibition of human HOP62 cells at 10 uM after 48 hrs by sulforhodamine B assay; settings: HOP-62, 48 h, values are per cent of control
[12] = Growth inhibition of human HOP92 cells at 10 uM after 48 hrs by sulforhodamine B assay; settings: HOP-92, 48 h, values are per cent of control
NCI-H226 = experiment: Growth inhibition of human NCI-H226 cells at 10 uM after 48 hrs by sulforhodamine B assay; settings: NCI-H226, 48 h, values are per cent of control
KM12 [13] = experiment: Growth inhibition of human KM12 cells at 10 uM after 48 hrs by sulforhodamine B assay; settings: KM12, 48 h, values are per cent of control
[14] = Growth inhibition of human SNB19 cells at 10 uM after 48 hrs by sulforhodamine B assay; settings: SNB-19, 48 h, values are per cent of control
[15] = Growth inhibition of human HL-60(TB) cells after 48 hrs by sulforhodamine B assay; settings: HL-60, 48 h
How it was run: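 Five-dose study across the 60-cell human tumour panel. GI50 is the drug concentration giving a 50% reduction in net protein increase relative to control cells.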

SR [16] = experiment: Growth inhibition of human SR cells after 48 hrs by sulforhodamine B assay
How it was run: (§1)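 Five-dose concentration series run across a panel of 60 human tumour cell lines. GI50 is taken as the drug concentration giving a 50% reduction in net protein increase relative to untreated control cells.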

[17] = Growth inhibition of human HOP62 cells after 48 hrs by sulforhodamine B assay; settings: HOP-62, 48 h
How it was run: (§2)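 Five-dose testing against a 60-line human tumor cell panel. GI50 is the drug concentration giving a 50% reduction in net protein increase relative to untreated control cells.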

[18] = Growth inhibition of human HOP92 cells after 48 hrs by sulforhodamine B assay; settings: HOP-92, 48 h; how it was run: as §2
NCI-H23 = experiment: Growth inhibition of human NCI-H23 cells after 48 hrs by sulforhodamine B assay; settings: NCI-H23, 48 h; how it was run: as §1
NCI-H522 = experiment: Growth inhibition of human NCI-H522 cells after 48 hrs by sulforhodamine B assay; settings: NCI-H522, 48 h; how it was run: as §1
[19] = Growth inhibition of human HCC2998 cells after 48 hrs by sulforhodamine B assay; settings: HCC 2998, 48 h; how it was run: as §2
[20] = Growth inhibition of human HCT15 cells after 48 hrs by sulforhodamine B assay; settings: HCT-15, 48 h; how it was run: as §2
KM12 [21] = experiment: Growth inhibition of human KM12 cells after 48 hrs by sulforhodamine B assay; settings: KM12, 48 h; how it was run: as §2
[22] = Growth inhibition of human SW620 cells after 48 hrs by sulforhodamine B assay; settings: SW-620, 48 h; how it was run: as §1
[23] = Growth inhibition of human SF268 cells after 48 hrs by sulforhodamine B assay; settings: SF-268, 48 h; how it was run: as §1
[24] = Growth inhibition of human SF539 cells after 48 hrs by sulforhodamine B assay; settings: SF-539, 48 h; how it was run: as §1
MDA-MB-435 [25] = experiment: Growth inhibition of human MDA-MB-435 cells after 48 hrs by sulforhodamine B assay; settings: MDA-MB-435, 48 h; how it was run: as §2
SK-MEL-5 = experiment: Growth inhibition of human SK-MEL-5 cells after 48 hrs by sulforhodamine B assay; settings: SK-MEL-5, 48 h; how it was run: as §1
[26] = Growth inhibition of human NCI-ADR-RES cells after 48 hrs by sulforhodamine B assay; how it was run: as §1
[27] = Growth inhibition of human SKOV3 cells after 48 hrs by sulforhodamine B assay; settings: SK-OV-3, 48 h; how it was run: as §1
[28] = Growth inhibition of human UO31 cells after 48 hrs by sulforhodamine B assay; settings: UO-31, 48 h
How it was run: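 Five-dose testing across the 60-line human tumour cell panel. GI50 is the drug concentration that gives a 50% reduction in net protein increase relative to control cells.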

[29] = Growth inhibition of human PC3 cells after 48 hrs by sulforhodamine B assay; settings: PC-3, 48 h; how it was run: as §1
[30] = Growth inhibition of human DU145 cells after 48 hrs by sulforhodamine B assay; settings: DU-145, 48 h; how it was run: as §2
MCF7 [31] = experiment: Growth inhibition of human MCF7 cells after 48 hrs by sulforhodamine B assay; settings: MCF7, 48 h; how it was run: as §2
MDA-MB-231 = experiment: Growth inhibition of human MDA-MB-231 cells after 48 hrs by sulforhodamine B assay; settings: MDA-MB-231, 48 h; how it was run: as §2
[32] = Growth inhibition of human Hs 578T cells after 48 hrs by sulforhodamine B assay; how it was run: as §2

COc1ccc(/C=C(\C#N)c2ccc3c(c2)OCO3)cn1
growth, % of control at 10 µM (U-251): 84.5%
growth, % of control at 10 µM (Malme-3M): 90.6%
growth, % of control at 10 µM (MDA-MB-435 [1]): 37.2%
growth, % of control at 10 µM [2]: 89.4%
growth, % of control at 10 µM [3]: 100%
growth, % of control at 10 µM [4]: 77.9%
growth, % of control at 10 µM (MCF7 [5]): 83.5%
growth, % of control at 10 µM [6]: 81%
growth, % of control at 10 µM (MDA-MB-468): 60.8%
growth, % of control at 10 µM (CCRF-CEM): 87.7%
growth, % of control at 10 µM [7]: 70.8%
growth, % of control at 10 µM [8]: 71.5%
growth, % of control at 10 µM [9]: 73.2%
growth, % of control at 10 µM (SR [10]): 50.1%
growth, % of control at 10 µM [11]: 88.1%
growth, % of control at 10 µM [12]: 64.9%
growth, % of control at 10 µM (NCI-H226): 93.3%
growth, % of control at 10 µM (KM12 [13]): 63.9%
growth, % of control at 10 µM [14]: 96.4%

COc1ccc(/C=C(\C#N)c2ccc3c(c2)OCO3)c(OC)c1
growth, % of control at 10 µM (U-251): 29.2%
growth, % of control at 10 µM (Malme-3M): 49.3%
growth, % of control at 10 µM (MDA-MB-435 [1]): -28.6%
growth, % of control at 10 µM [2]: 44.7%
growth, % of control at 10 µM [3]: 15.3%
growth, % of control at 10 µM [4]: 47%
growth, % of control at 10 µM [6]: 35.3%
growth, % of control at 10 µM (MDA-MB-468): 8.3%
GI50 [15]: 1490 nM
GI50 (SR [16]): 530 nM
GI50 [17]: 3300 nM
GI50 [18]: 7420 nM
GI50 (NCI-H23): 6330 nM
GI50 (NCI-H522): 2580 nM
GI50 [19]: 11900 nM
GI50 [20]: 870 nM
GI50 (KM12 [21]): 2250 nM
GI50 [22]: 1230 nM
GI50 [23]: 9360 nM
GI50 [24]: 1610 nM
GI50 (MDA-MB-435 [25]): 300 nM
GI50 (SK-MEL-5): 2580 nM
GI50 [26]: 2410 nM
GI50 [27]: 2750 nM
growth, % of control at 10 µM (CCRF-CEM): 27%
growth, % of control at 10 µM [7]: 7.1%
growth, % of control at 10 µM [8]: 22.7%
growth, % of control at 10 µM [9]: 58.1%
growth, % of control at 10 µM (SR [10]): 15.5%
growth, % of control at 10 µM [11]: 54%
growth, % of control at 10 µM (NCI-H226): 73.8%
growth, % of control at 10 µM (KM12 [13]): 28.1%
growth, % of control at 10 µM [14]: 55.6%
GI50 [28]: 6660 nM
GI50 [29]: 3030 nM
GI50 [30]: 3620 nM
GI50 (MCF7 [31]): 850 nM
GI50 (MDA-MB-231): 3360 nM
GI50 [32]: 3620 nM
